# According to ChEMBL document CHEMBL2016530, “Synthesis and biological evaluation of pyrethroid insecticide-derivatives as a chemical inducer for Bdnf mRNA expression in neurons” (Bioorg Med Chem, 2012):
# Calls of active or inactive are those of the source. The rule behind the calls is not given here.
# Assays:
# Type in all cases: functional
# Cortical neurone [1] = assay: Increase in BDNF eIV-IX mRNA expression in rat cortical neurons at 10 uM after 3 hrs by RT-PCR analysis
# How it was run: (§1)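 Primary cortical neurons from E17 Sprague–Dawley rat embryos, seeded at 2.5 × 10⁶ cells per polyethylenimine-coated 35 mm dish. Compound added for 3 h (time course 0–24 h at 10 µM). Total RNA extracted with acid guanidine phenol-chloroform and DNase I-treated, then reverse transcribed. Bdnf exon IV-IX mRNA measured by real-time PCR against plasmid standard curves and normalized to Gapdh. Reported as ratio to untreated control; n = 3–4.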
# Cortical neurone [2] = assay: Increase in neurite length in rat cortical neurons at 1 uM after 6 hrs by anti-GFP and anti-MAP2-based fluorescence microscopy
# How it was run: (§2)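 E17 rat cortical neurons GFP-transfected at 4 days in culture, drug-treated for 6 h at day 6, then fixed and stained with anti-GFP/anti-MAP2 and Alexa488/594 secondaries plus DAPI. Under fluorescence microscopy, all neurites arising from the cell body were traced within a 400 µm diameter and their total length measured; n = 3.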
# Cortical neurone [3] = assay: Increase in BDNF eIV-IX mRNA expression in rat cortical neurons at 1 uM after 3 hrs by RT-PCR analysis; how it was run: as §1
# Cortical neurone [4] = assay: Increase in neurite crossings in rat cortical neurons at 1 uM after 6 hrs by Sholl analysis
# How it was run: (§3)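 E17 rat cortical neurons transfected with a GFP expression vector by calcium phosphate at 4 days in culture. At day 6, treated for 6 h, then fixed in 4% formaldehyde/4% sucrose and immunostained for GFP and MAP2. Sholl analysis counted neurite intersections with concentric circles of 20–200 µm radius at 20 µm intervals around the cell body. Cells were not preselected; n = 3.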
# Cortical neurone [5] = assay: Increase in BDNF eIV-IX mRNA expression in rat cortical neurons at 10 uM after 3 hrs by RT-PCR analysis in presence of ERK1/2 inhibitor U0126
# Cortical neurone [6] = assay: Increase in BDNF eIV-IX mRNA expression in rat cortical neurons at 10 uM after 3 hrs by RT-PCR analysis in presence of L-type voltage calcium channel blocker nicradipine
# Cortical neurone [7] = assay: Increase in neurite crossings in rat cortical neurons at 10 uM after 6 hrs by Sholl analysis; how it was run: as §3
# Cortical neurone [8] = assay: Increase in BDNF eIV-IX mRNA expression in rat cortical neurons at 10 uM by RT-PCR analysis; settings: TDE = time-dependent effect; how it was run: as §1
# Cortical neurone [9] = assay: Increase in BDNF eIV-IX mRNA expression in rat cortical neurons at 10 uM after 3 hrs by RT-PCR analysis in presence of VSSC antagonist TTX
# Cortical neurone [10] = assay: Increase in BDNF eIV-IX mRNA expression in rat cortical neurons at 10 uM after 3 hrs by RT-PCR analysis in presence of NMDA receptor antagonist APV
# Cortical neurone [11] = assay: Increase in neurite length in rat cortical neurons at 10 uM after 6 hrs by anti-GFP and anti-MAP2-based fluorescence microscopy; how it was run: as §2
# Cortical neurone [12] = assay: Increase in BDNF eIV-IX mRNA expression in rat cortical neurons at 10 uM at 6 hrs by RT-PCR analysis; how it was run: as §1
# Cortical neurone [13] = assay: Increase in BDNF eIV-IX mRNA expression in rat cortical neurons at 10 uM up to 24 hrs by RT-PCR analysis; how it was run: as §1
# Cortical neurone [14] = assay: Increase in BDNF eIV-IX mRNA expression in rat cortical neurons after 3 hrs by RT-PCR analysis; how it was run: as §1
compound,measurement,setting,value
CC#C[C@@H](OC(=O)[C@@H]1[C@H](C=C(Br)Br)C1(C)C)c1cccc(Oc2ccccc2)c1,Activity,Cortical neurone [1],Active
CC1(C)[C@H](C(=O)O[C@H](C#CCC(F)(F)F)c2cccc(Oc3ccccc3)c2)[C@@H]1C=C(Br)Br,Activity,Cortical neurone [1],Active
CC1(C)[C@H](C(=O)O[C@H](C#N)c2cccc(Oc3ccccc3)c2)[C@@H]1C=C(Br)Br,Activity,Cortical neurone [2],Active
same,Activity,Cortical neurone [3],Active
same,Activity,Cortical neurone [1],Active
same,Activity,Cortical neurone [4],Active
C#C[C@@H](OC(=O)[C@@H]1[C@H](C=C(Br)Br)C1(C)C)c1cccc(Oc2ccccc2)c1,Activity,Cortical neurone [5],inactive
same,Activity,Cortical neurone [6],inactive
same,Activity,Cortical neurone [7],Active
same,Activity,Cortical neurone [8],tde
same,Activity,Cortical neurone [9],inactive
same,Activity,Cortical neurone [10],Active
same,Activity,Cortical neurone [11],Active
same,Activity,Cortical neurone [12],inactive
same,Activity,Cortical neurone [1],Active
same,Activity,Cortical neurone [13],Active
CC1(C)[C@H](C(=O)O[C@H](C#CBr)c2cccc(Oc3ccccc3)c2)[C@@H]1C=C(Br)Br,Activity,Cortical neurone [1],Active
same,Activity,Cortical neurone [14],Dose-dependent effect
CC1(C)[C@H](C(=O)O[C@H](C#CCl)c2cccc(Oc3ccccc3)c2)[C@@H]1C=C(Br)Br,Activity,Cortical neurone [1],Active
same,Activity,Cortical neurone [14],Dose-dependent effect
CCC#C[C@@H](OC(=O)[C@@H]1[C@H](C=C(Br)Br)C1(C)C)c1cccc(Oc2ccccc2)c1,Activity,Cortical neurone [1],Active
CC1(C)[C@H](C(=O)O[C@H](C#CI)c2cccc(Oc3ccccc3)c2)[C@@H]1C=C(Br)Br,Activity,Cortical neurone [1],Active
same,Activity,Cortical neurone [14],Dose-dependent effect
